Sampled rows, rich in hits. Any-hit rate of the full collection: about 3.5%.
pPAFAH FP inh: pPAFAH (human) enzyme inhibition; recombinant pPAFAH, FP-rhodamine probe fluorescence polarization; inhibition, % at 3.39 µM; Q13093; AID 463082; hit rate 1.5% among 330,000;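 active = inhibition above the mean inhibition across the screen plus 3 SD, cut at about 25% in these data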;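 also: inhibitors block binding of the rhodamine activity-based probe so polarization drops; 0% = enzyme with DMSO and 100% = wells lacking pPAFAH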
Target sequence (Q13093 whole entry, looked up): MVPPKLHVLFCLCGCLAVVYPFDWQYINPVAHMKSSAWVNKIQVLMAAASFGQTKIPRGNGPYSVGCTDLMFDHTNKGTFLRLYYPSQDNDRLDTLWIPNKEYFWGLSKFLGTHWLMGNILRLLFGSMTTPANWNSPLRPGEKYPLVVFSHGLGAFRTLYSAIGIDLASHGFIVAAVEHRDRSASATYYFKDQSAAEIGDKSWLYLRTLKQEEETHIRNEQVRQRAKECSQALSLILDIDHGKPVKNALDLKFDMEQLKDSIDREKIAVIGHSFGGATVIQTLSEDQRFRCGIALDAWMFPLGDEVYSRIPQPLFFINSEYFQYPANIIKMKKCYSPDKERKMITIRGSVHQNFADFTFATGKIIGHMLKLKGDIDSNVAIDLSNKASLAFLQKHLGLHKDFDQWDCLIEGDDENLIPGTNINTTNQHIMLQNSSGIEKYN
PAFAH2 FP inh: PAFAH2 (human) inhibition; recombinant PAFAH2, FP-rhodamine activity probe, fluorescence polarization; hit rate 0.99% among 340,000; Q99487; AID 492956; inhibition, % at 3.39 µM;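 active = inhibition above the mean over all tested compounds plus 3 SD, cut at about 30% in these data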;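 also: inhibitors block probe labeling of enzyme so polarization drops; 0% = enzyme with DMSO and 100% = wells lacking PAFAH2 protein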
PAFAH1B2 inh: inhibitors of human PAFAH1B2 | recombinant PAFAH1B2, FP-rhodamine activity probe, fluorescence polarization | inhibition, % at 3.39 µM | hit rate 1.2% among 340,000 | AID 492953;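 active = inhibition above the mean of all tested compounds plus 3 SD, cut at about 24% in these data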;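 also: 0% = enzyme with DMSO and 100% = wells lacking PAFAH1B2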
Apaf-1 inh: inhibitors of human Apaf-1 apoptosome; O14727; reconstituted apoptosome caspase-3 activity, DEVD-Rh110 fluorescence; inhibition, % at 20 µM; hit rate 0.71% among 330,000; AID 489030; active = inhibition of at least 40% at 20 µM;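 also: plate controls were DMSO wells for no effect and DEVD-CHO caspase inhibitor wells for full effect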
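Medium: Hepes buffer, pH 7.5 / System: biochemical Apaf-1 apoptosome reconstitution / Measured by: Rh110 fluorescence, excitation 480 nm, emission 540 nm / Times: compound with Apaf-1, dATP, procaspase-3 30 min, then 50 min reaction, room temperature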
PREPL inh: inhibits the human prolyl oligopeptidase-like enzyme; Q4J6C6; recombinant PREPL, fluorescence polarization activity-based probe; inhibition, % at 5.96 µM; hit rate 0.68% among 320,000; AID 2751; in the data active = inhibition above about 43%;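 also: 0% = enzyme with DMSO and 100% = wells lacking enzyme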
PAFAH1B3 inh: inhibitors of human PAFAH1B3 | Q15102 | recombinant PAFAH1B3, FP-rhodamine probe, fluorescence polarization | inhibition, % at 3.39 µM | hit rate 0.28% among 340,000 | AID 492972;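 active = inhibition above the screen-wide average of all tested compounds plus 3 SD, cut at about 25% in these data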;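 also: 0% = enzyme with DMSO only and 100% = wells lacking PAFAH1B3 protein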
Target sequence (Q15102 whole entry, looked up): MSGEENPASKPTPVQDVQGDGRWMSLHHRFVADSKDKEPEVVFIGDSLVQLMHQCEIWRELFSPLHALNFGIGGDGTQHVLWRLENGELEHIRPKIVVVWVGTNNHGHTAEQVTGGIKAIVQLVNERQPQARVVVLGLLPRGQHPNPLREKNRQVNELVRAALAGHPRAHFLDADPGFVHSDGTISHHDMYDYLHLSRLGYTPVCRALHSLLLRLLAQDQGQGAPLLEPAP
pPAFAH confirm: pPAFAH (human) inhibition, confirmed; inhibition, % at 3.39 µM; recombinant pPAFAH, FP-Rh probe fluorescence polarization; hit rate 72% among 2,300; shares compounds with pPAFAH FP inh;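 active = mean inhibition of the triplicate above the hit cutoff set for the earlier primary screen, cut at about 25% in these data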;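 also: 0% = enzyme with DMSO and 100% = wells lacking pPAFAH enzyme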
Active calls of the source: *; . = not tested or not shown.

SMILES	pPAFAH FP inh	PAFAH2 FP inh	PAFAH1B2 inh	Apaf-1 inh	PREPL inh	PAFAH1B3 inh	pPAFAH confirm
Cc1ccc(S(=O)(=O)NC(=O)NCC2CCN(S(=O)(=O)c3ccccc3)CC2)cc1	-8.2	-0.2	10.5	14.7	12.8	-0.5	.
Nc1ccc(Nc2ccccc2)c(S(=O)(=O)O)c1	60.2*	18.4	4.0	0.2	13.8	9.3	7.7
O=C(Cn1cnc2c(nnn2Cc2ccc(F)cc2)c1=O)Nc1ccccc1	-0.2	-3.2	1.1	-22.7	-6.0	-5.5	.
O=C(NN=C1CCCCCC1)c1cc2ccccc2cc1O	57.7*	5.3	5.9	12.6	10.3	9.2	11.2
CCCc1cc2c(-c3ccccc3)cc(=O)oc2cc1OCc1ccc(C(=O)O)o1	53.8*	-2.1	7.5	17.5	-3.7	-1.2	47.5*
Cc1cc(F)ccc1NC(=O)c1cc(S(=O)(=O)N2CCOCC2)cn1C	1.2	7.8	1.6	-8.2	4.2	-0.2	.
CCOC(=O)N1CCN(C(=O)c2noc3c2COc2ccccc2-3)CC1	5.1	4.7	2.9	2.5	12.1	-0.3	.
O=C(NCCc1ccccc1)C(=O)NCC(c1ccco1)N1CCOCC1 (centres undefined)	-5.0	-0.1	-1.1	-7.1	15.7	-3.0	.
NS(=O)(=O)c1ccc(NS(=O)(=O)c2cccs2)cc1	-2.8	-1.7	-1.0	-3.9	15.3	1.0	.
CCC(C)c1ccccc1NC(=O)COC(=O)c1ccc2[nH]c3c(c2c1)CCCC3 (centres undefined)	38.5*	71.2*	6.0	-169.7	-8.9	7.7	29.1*
O=C(Cc1cnn(-c2ccccc2)c1)c1ccc(O)c(O)c1O	72.5*	22.3	0.4	19.2	17.1	4.9	53.9*
CC(C(=O)NCCS(=O)(=O)c1ccc(Br)cc1)S(=O)(=O)c1ccc(Cl)cc1 (centres undefined)	4.6	2.6	18.1	13.2	6.7	4.2	.
C=CCN=c1scc(-c2ccco2)n1/N=C/c1ccc(O)c(O)c1O	49.5*	7.3	-0.8	9.0	16.4	5.8	68.3*
Cc1ccc(C(=O)CCC(=O)OC(C)C(=O)NC2CCCCC2C)cc1 (centres undefined)	2.0	-1.7	-4.6	5.3	2.6	1.4	.
COc1ccc(-c2csc(Nc3ccc(S(=O)(=O)Nc4cc(C)on4)cc3)n2)cc1C	39.9*	37.3*	14.0	20.6	11.7	10.4	61.5*
Cc1ccc(Nc2ccc(N)cc2S(=O)(=O)O)cc1	49.9*	11.4	8.2	4.8	18.4	6.8	4.9
CCOC(=O)C1CCN(C(=O)CCNS(=O)(=O)c2cc(Br)cnc2N)CC1	0.3	0.6	0.5	-6.0	0.7	-308.4	.
COc1ccc(-n2nnnc2SCC(=O)Nc2c(C)n[nH]c2C)cc1	-2.7	0.1	6.9	3.7	-5.7	4.2	.
CC(C)NC(=O)Cn1cnc2c(cnn2-c2ccc(F)cc2)c1=O	1.7	-2.1	1.2	-9.2	-8.6	12.9	.
CCOC(=O)c1cc(C)n(Cc2ccccc2)c1C	7.5	-7.8	4.0	8.0	-2.4	5.5	.
CC[C@@H](C)[C@@H]1CN([C@@H](CN2CCC[C@H]2CN2C(N)=NC[C@H]2CC(C)C)C(C)C)C(=N)N1CCCC1CCCC1	-4.9	2.9	2.1	38.8	35.9	1.8	.
Cc1ccccc1-n1c(SCC(=O)N2CCOCC2)nc(O)cc1=O	38.6*	4.8	-0.2	-10.3	-6.6	1.8	8.2
Cc1ccc(S(=O)(=O)Nc2cccc(CP(=O)(c3ccccc3)c3ccccc3)c2)cc1	8.8	4.2	20.9	8.6	-15.7	6.5	.
COc1ccc(-n2ncc3c(=O)n(CC(=O)NC(C)C)cnc32)cc1	35.6*	4.5	5.0	-10.1	-8.3	-0.7	2.2
CCOC(=O)c1cc(-c2ccc(/C=C3/C(=O)NC(=O)C(C#N)=C3C)o2)ccc1Cl	45.7*	22.1	8.1	19.2	3.7	16.8	47.5*
SMILES	pPAFAH FP inh	PAFAH2 FP inh	PAFAH1B2 inh	Apaf-1 inh	PREPL inh	PAFAH1B3 inh	pPAFAH confirm
CC1CCCCC1NC(=O)C1CCC(CNS(=O)(=O)c2ccccc2)CC1 (centres undefined)	7.9	-1.6	4.5	1.6	2.4	9.1	.
O=S(=O)(c1ccc2nc(-c3ccco3)c(-c3ccco3)nc2c1)N1CCOCC1	42.8*	21.2	10.6	77.3*	16.6	11.7	13.3
O=C(/C=C/c1ccco1)NC(=S)Nc1ccc(C(=O)O)cc1	38.9*	-0.4	1.8	8.7	4.6	13.0	6.9
Cc1nn(-c2ccccc2)c(Cl)c1/C=N/Nc1ccc(S(=O)(=O)Nc2ccccc2C(=O)O)cc1[N+](=O)[O-]	46.5*	26.3	13.4	16.1	38.3	10.3	78.1*
Cc1ccc(CNS(=O)(=O)NCc2ccccc2)cc1	9.4	-3.7	7.9	-3.2	-3.6	4.0	.
COc1cc2c(ccc3cc(OC)c(OC)c(O)c32)cc1O	39.5*	15.2	13.0	-20.9	20.3	23.0	22.3
CCCCN(C)S(=O)(=O)c1ccc(C(=O)N(CCN(C)C)c2nc3ccc(C)cc3s2)cc1	3.1	3.6	-0.1	-2.4	4.5	2.4	.
O=C(CCCN1C(=O)/C(=C/c2ccccc2)SC1=S)Nc1ccc(C(=O)O)c(O)c1	9.8	6.6	10.7	10.2	19.8	5.5	.
N#Cc1c(SCC(=O)Nc2nc3ccc(Br)cc3s2)sc2c(O)cc(=O)[nH]c12	51.2*	17.4	11.6	22.7	21.2	19.2	41.7*
CNS(=O)(=O)c1cccc(C(=O)OCC(=O)N(CCC#N)c2ccccc2)c1	3.8	-2.5	10.6	-9.8	-0.6	6.1	.
CN=c1scc(C)n1/N=C/c1ccc(O)c(O)c1O	60.1*	5.2	-1.2	19.3	27.2	7.8	8.9
CC(Nn1cnnc1)c1cc(Cl)ccc1O (centres undefined)	-4.1	3.6	0.2	-0.8	-4.8	9.4	.
O=C(O)c1cc(O)c2c(c1)C(=O)c1cc(O)cc(O)c1C2=O	35.5*	13.4	16.3	7.5	-1.4	17.1	24.2
S=C(NCCN1CCOCC1)NC1CCCC1	-2.2	-6.2	-0.1	-1.6	15.4	-2.4	.
Cc1cc(C(C#N)c2ccc(Cl)cc2)c(Cl)cc1NC(=O)c1cc(I)cc(I)c1O (centres undefined)	46.5*	13.0	11.0	5.5	22.6	10.7	40.8*
CCOc1ccc(NS(=O)(=O)c2ccc3[nH]c(=O)oc3c2)cc1	54.6*	5.3	2.7	5.8	-6.0	5.3	52.2*
COc1ccc(CN2C=C3C(=O)C(C)(OC(=O)C4CCCC4)C(=O)C=C3C=C2c2ccsc2)cc1 (centres undefined)	18.6	0.4	0.4	20.3	40.9	-0.1	.
CN=c1scc(-c2cccs2)n1/N=C/c1ccc(O)c(O)c1O	51.4*	12.2	-1.6	16.0	30.8	-4.3	65.2*
NC(=O)Cn1c(=O)n(Cc2ccco2)c(=O)c2c3c(sc21)CCCCC3	36.4*	13.2	0.5	-1.5	4.1	1.3	15.2
CC(=O)Nc1ccc(NS(=O)(=O)c2ccccc2)c2ccccc12	-4.3	-7.2	4.2	4.0	10.8	3.4	.
COc1cc2cccc(OC)c(=O)c2c(O)c1OC	-7.5	11.1	2.8	0.5	12.7	6.7	.
N#Cc1c(-c2ccccc2)nc(N2CCOCC2)[nH]c1=O	-0.3	-6.2	3.4	5.3	23.8	-8.8	.
Cn1ccc(C(=O)OCC(=O)c2ccccc2)n1	1.4	6.4	0.3	5.0	-5.3	8.2	.
